Compound activity as filed in PubChem BioAssay.
The sample as a whole holds a higher share of hits than the screen did.
PTK2B oligo ant: antagonists of human Pyk2 oligomerization; 0.83% of 99,000 active; Q14289; z-score (the deposit names both 25 µM and 10 µM); AID 1347419; Q293 cells, Pyk2 FERM NanoBiT luminescence; stronger effect = lower value;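 active = Z-score of -3 or lower, scaled per plate to the spread of control and sample wells; inactive = z-score above -3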;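 also: negative z-score means lost luminescence so less FERM oligomerization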
Target sequence (Q14289 whole entry, looked up): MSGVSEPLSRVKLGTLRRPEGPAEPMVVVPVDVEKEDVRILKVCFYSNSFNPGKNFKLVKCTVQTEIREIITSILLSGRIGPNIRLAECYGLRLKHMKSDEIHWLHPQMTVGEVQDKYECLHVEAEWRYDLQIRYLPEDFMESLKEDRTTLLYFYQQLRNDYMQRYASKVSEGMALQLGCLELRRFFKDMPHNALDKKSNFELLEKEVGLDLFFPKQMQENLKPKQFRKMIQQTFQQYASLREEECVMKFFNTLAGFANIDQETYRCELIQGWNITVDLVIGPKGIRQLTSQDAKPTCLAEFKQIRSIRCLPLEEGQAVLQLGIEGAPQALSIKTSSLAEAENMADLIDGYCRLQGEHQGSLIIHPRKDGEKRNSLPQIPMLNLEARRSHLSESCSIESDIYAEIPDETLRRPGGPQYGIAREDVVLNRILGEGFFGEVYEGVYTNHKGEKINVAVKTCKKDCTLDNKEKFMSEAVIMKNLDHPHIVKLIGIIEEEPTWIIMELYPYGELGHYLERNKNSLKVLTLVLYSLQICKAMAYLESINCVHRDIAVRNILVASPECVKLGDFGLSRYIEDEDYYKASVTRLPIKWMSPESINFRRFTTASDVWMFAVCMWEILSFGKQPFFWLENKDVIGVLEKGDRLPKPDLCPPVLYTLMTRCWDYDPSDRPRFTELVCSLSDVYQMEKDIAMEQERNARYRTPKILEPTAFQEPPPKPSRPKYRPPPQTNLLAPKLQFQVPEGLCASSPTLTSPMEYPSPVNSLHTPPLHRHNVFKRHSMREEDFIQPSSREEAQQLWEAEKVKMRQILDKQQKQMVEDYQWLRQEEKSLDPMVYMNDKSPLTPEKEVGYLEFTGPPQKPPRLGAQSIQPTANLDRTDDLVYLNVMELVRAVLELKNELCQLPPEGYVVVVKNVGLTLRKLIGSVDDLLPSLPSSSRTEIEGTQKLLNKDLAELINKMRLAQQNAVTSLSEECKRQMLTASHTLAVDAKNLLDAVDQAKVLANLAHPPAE
Fibroblast inh: blocks proliferation of human lung fibroblasts; LL 47 human lung fibroblast viability, ATP luminescence; stronger effect = lower value; viability, % at 10 µM; 1.1% of 85,000 active;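 active = viability at or below 50% in the single dose screen; inactive = viability above 50%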;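 also: compound exposure lasted 72 h before the ATP readout; 100% = median luminescence of untreated cell-only wells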
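Test system: LL 47 human lung fibroblasts / Incubation: 72 h compound exposure at 37 °C after overnight plating / Technique: luminescent ATP detection, CellTiter-Glo / Compound dosing: 0.1% DMSO in all compound wells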
HCT116 PTEN-null: PTEN-deleted cell growth suppression; HCT116 PTEN-null viability, CellTiter-Glo, 60 h; stronger effect = lower value; viability, % at 10 µM; 1.2% of 140,000 active; AID 827;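 active = viability at or below a set limit, 4 SD under the median of all tested compounds, cut at about 3.7% in these data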;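 also: PTEN knockout HCT116 line with beta catenin targeted HCT116 as companion control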
HUVEC prolif 384: inhibitors of human endothelial cell proliferation | viability, % at 10 µM (by protocol) | 1.1% of 86,000 active | AID 648 | HUVEC proliferation, CellTiter-Glo luminescence, 72 h; stronger effect = lower value;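 active = viability at or below 30%; inactive = viability above 30%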;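 also: 100% = median luminescence of DMSO-only cell control wells on each plate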
H69AR growth 86K: blocks growth of human H69AR lung tumor cells | viability, % at 10 µM | 6% of 85,000 active | AID 598 | H69AR lung tumor viability, ATP luminescence, 72 h; stronger effect = lower value;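 active = viability at or below 40%; inactive = viability above 40%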;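 also: multidrug resistant small cell line overexpressing MRP-1 efflux transporter; 100% = mean luminescence of untreated control wells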
bCat KO growth: beta-catenin-lacking colon tumor cell growth suppression | HCT116 beta-catenin knockout viability, CellTiter-Glo, 60 h; stronger effect = lower value | viability, % at 10 µM | 1.5% of 140,000 active;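 active = viability at or under a set limit, the compound median less 4 SD, cut at about 6% in these data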;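 also: 0% = Hyamine 1622 control at 20 µM and 100% = untreated cell control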
* = called active by the depositor; nt = no result shown.

SMILES	PTK2B oligo ant	Fibroblast inh	HCT116 PTEN-null	HUVEC prolif 384	H69AR growth 86K	bCat KO growth
COc1ccc(C(=O)CC(Nc2ccc([N+](=O)[O-])cc2)c2ccc(OC)cc2)cc1 (stereo not given)	-0.49	nt	62	nt	nt	73
O=[N+]([O-])c1ccccc1SN(Cc1ccccc1)c1ccccn1	nt	nt	67	nt	nt	70
C=CCOn1c(=O)c(=O)n(OCc2ccccc2)c2ccccc21	-0.75	116	105	107	81	102
COc1ccc(Cl)cc1NC(=O)CN(C)C1CCCCC1	-0.62	nt	76	nt	nt	75
Cc1cc(C)n(-c2nc3sc4c(c3c(=O)[nH]2)CCCC4)n1	nt	51	2.6*	53	28*	4.7*
Cc1ccc(C)c(NC(=O)C(Sc2ncnc3ccccc23)c2ccccc2)c1 (stereo not given)	-0.56	nt	1.2*	nt	nt	67
O=C(/C=C/c1ccccc1)/C=C/c1ccccc1	nt	nt	0.7*	nt	nt	0.8*
O=C(CCCO)N/N=C/c1ccccc1[N+](=O)[O-]	nt	nt	87	nt	nt	91
Cc1cc(=O)[nH]c(N/N=C/c2ccccn2)n1	nt	nt	13	nt	nt	11
Oc1ccc(-c2csc(-c3ccccc3)n2)cc1O	-1.8	72	84	29*	20*	83
Cc1ccc2[nH]c(=O)c(C(c3nnnn3C3CCCC3)N(Cc3cccnc3)Cc3ccco3)cc2c1 (stereo not given)	1.1	90	69	80	62	74
Cc1nn(Cc2cccc(C(=O)N3CCCC(C)C3)c2)c(C)c1[N+](=O)[O-] (stereo not given)	nt	nt	79	nt	nt	79
O=C(N/N=C/C(Br)=C\c1ccccc1)c1ccc2nc[nH]c2c1	nt	nt	3.3*	nt	nt	2.2*
CCCCSc1nc(C)cc(SCC(=O)N/N=C/c2cccc(OC)c2O)n1	-0.77	nt	4	nt	nt	5.3*
COc1cc(Nc2ccc(C)cc2)c([N+](=O)[O-])nc1[N+](=O)[O-]	-0.67	39*	21	42	6.2*	23
CCc1c(C)nc2ncnn2c1Nc1ccc(C)c(C)c1	0.44	96	95	96	76	101
CC(C)(C)C1C=C(Sc2ccccc2)C(=O)O1 (stereo not given)	nt	nt	86	nt	nt	87
CCN(Cc1ccccc1)S(=O)(=O)c1ccc(C(=O)Nc2nnc(C3CC3)o2)cc1	nt	70	14	69	32*	18
O=C(NCCc1cccc(Cl)c1)c1ccc(Cl)c([N+](=O)[O-])c1	nt	nt	67	nt	nt	85
CCNc1ccc(Br)cc(C(=O)/C=C/c2c(Cl)cccc2Cl)c1=O	0.22	63	1.5*	7.9*	2.0*	3.5*
CC(C)CNC(=O)COc1cccc(C(=O)NCc2ccccc2)c1	nt	nt	86	nt	nt	86
CCC(C)NC(=O)c1c(F)c(F)c(F)c(F)c1F (stereo not given)	1.1	90	104	93	81	93
Cn1c(C(=O)NC2CC2)cc2c(=O)n(C)c3ccccc3c21	nt	101	90	87	64	94
Cc1ccc(Nc2nnc(SCC(=O)Nc3cccnc3Cl)s2)cc1C	-0.84	nt	78	nt	nt	73
O=C1N/C(=N/NC(=O)c2cccc3ccccc23)S/C1=C\c1ccccc1OCc1ccccc1	-3*	nt	51	nt	nt	37
SMILES	PTK2B oligo ant	Fibroblast inh	HCT116 PTEN-null	HUVEC prolif 384	H69AR growth 86K	bCat KO growth
O=C(NCc1ccco1)c1cc2n(n1)C(C(F)(F)F)CC(c1ccc(Cl)c(Cl)c1)N2 (stereo not given)	-0.49	95	83	73	31*	93
C=CCOc1ccc(/C=N/NC(=O)C(=O)Nc2ccccn2)cc1OC	nt	nt	86	nt	nt	85
S=C(N/N=C/c1ccccc1)N1CCOCC1	nt	nt	80	nt	nt	81
C=C(C)Cn1c(CCCNC(=O)C(C)(C)C)nc2ccccc21	0.19	nt	111	nt	nt	97
CCN(CC)S(=O)(=O)c1ccc2nc(NC(=O)c3cccs3)sc2c1	-2.4	nt	85	nt	nt	96
COC(=O)c1c(NC(=O)CN2CCN(c3ccccc3OC)CC2)c2cc(C)ccc2n1C	1.8	87	95	66	29*	88
Cc1cc(C)n(Cc2ccc(Cl)cc2Cl)c(=O)c1S(=O)(=O)c1ccccc1	-0.75	nt	75	nt	nt	66
CCc1nnc2n1N=C(c1ccc(-c3ccc(Cl)cc3Cl)o1)CS2	nt	95	nt	97	84	nt
COc1ccc(S(=O)(=O)N(C(C)=O)c2ccc(OC(C)=O)c3ccccc23)cc1[N+](=O)[O-]	nt	nt	2.8*	nt	nt	2.0*
CCOc1cccc2cc(-c3csc(NC(=O)CCC(=O)N4CCN(C)CC4)n3)c(=O)oc12	nt	66	nt	78	33*	nt
Cc1ccc2oc(=O)c3cnn(CC(=O)Nc4ccccc4N4CCN(C)CC4)c3c2c1	nt	47*	12	2.1*	62	19
CCCCOC(=O)c1ccc(NC(=O)/C=C/c2cccs2)cc1	nt	nt	80	nt	nt	84
Cc1ccc(-n2c(SCC(=O)Nc3cc(C)on3)nc3c([nH]c4ccccc43)c2=O)cc1	nt	89	60	78	17*	79
CCOc1cc(C)c(-c2onc(C(F)(F)F)c2-c2csc(C)n2)c(O)c1	-2.2	88	58	39	3.9*	79
COc1ccc(NC(=O)CN(c2cc(C)cc(C)c2)S(=O)(=O)c2c(C)noc2C)cc1	nt	91	79	85	90	83
O=C1c2ccccc2C(=O)C1c1ccc2ccccc2n1	-0.61	62	80	39	28*	86
CC1CCN(c2ccc(N3C(=O)C4CCCCC4C3=O)cc2[N+](=O)[O-])CC1 (stereo not given)	nt	nt	103	nt	nt	101
CC(C)CC(=O)Nc1nc2ccc(S(=O)(=O)N3CCOCC3)cc2s1	-0.13	80	36	67	27*	39
COc1ccc(CN2CC(C(=O)NCCc3ccc(C)cc3)CC2=O)cc1 (stereo not given)	0.05	102	99	102	103	100
O=C(Nc1ccccc1N1CCOCC1)c1ccc2ccccc2n1	-3.6*	93	79	94	65	76
CCN(CC)c1ccc(NC(=O)CC2Oc3ccccc3NC2=O)c(C)c1 (stereo not given)	nt	87	65	78	25*	71
COc1cc2c(cc1OC)C1(NCC2)C(=O)Nc2ccccc21 (stereo not given)	0.75	56	96	83	108	88
C=CCn1c(SCC(=O)c2c(N)n(CCC)c(=O)n(C)c2=O)nc2sc(CC)cc2c1=O	0.04	46*	36	83	7.7*	41
